Reference: ChEMBL document CHEMBL5653631, “A Potent and Selective ULK1 Inhibitor Suppresses Autophagy and Sensitizes Cancer Cells to Nutrient Stress” (iScience, 2018)
Blank lines part the entries; values can stand above or below the compound they belong to.

Columns and labels:
[1] = molecular target: Fibroblast growth factor receptor 2 (Homo sapiens) (UniProt P21802); experiment: Inhibition of human recombinant FGFR2 at 500 nM related to control ULK1
[2] = molecular target: Serine/threonine-protein kinase NIM1 (Homo sapiens) (UniProt Q8IY84); experiment: Inhibition of human recombinant NIM1 at 500 nM in presence of ATP by radiometric assay relative to control
[3] = molecular target: Serine/threonine-protein kinase 24 (Homo sapiens) (UniProt Q9Y6E0); experiment: Inhibition of human recombinant MST3 at 500 nM related to control ULK1
[4] = molecular target: T1, Protein kinase C epsilon type (Homo sapiens) (UniProt Q02156); experiment: Inhibition of human recombinant PKCe at 500 nM in presence of ATP by radiometric assay relative to control
T1 sequence (whole entry): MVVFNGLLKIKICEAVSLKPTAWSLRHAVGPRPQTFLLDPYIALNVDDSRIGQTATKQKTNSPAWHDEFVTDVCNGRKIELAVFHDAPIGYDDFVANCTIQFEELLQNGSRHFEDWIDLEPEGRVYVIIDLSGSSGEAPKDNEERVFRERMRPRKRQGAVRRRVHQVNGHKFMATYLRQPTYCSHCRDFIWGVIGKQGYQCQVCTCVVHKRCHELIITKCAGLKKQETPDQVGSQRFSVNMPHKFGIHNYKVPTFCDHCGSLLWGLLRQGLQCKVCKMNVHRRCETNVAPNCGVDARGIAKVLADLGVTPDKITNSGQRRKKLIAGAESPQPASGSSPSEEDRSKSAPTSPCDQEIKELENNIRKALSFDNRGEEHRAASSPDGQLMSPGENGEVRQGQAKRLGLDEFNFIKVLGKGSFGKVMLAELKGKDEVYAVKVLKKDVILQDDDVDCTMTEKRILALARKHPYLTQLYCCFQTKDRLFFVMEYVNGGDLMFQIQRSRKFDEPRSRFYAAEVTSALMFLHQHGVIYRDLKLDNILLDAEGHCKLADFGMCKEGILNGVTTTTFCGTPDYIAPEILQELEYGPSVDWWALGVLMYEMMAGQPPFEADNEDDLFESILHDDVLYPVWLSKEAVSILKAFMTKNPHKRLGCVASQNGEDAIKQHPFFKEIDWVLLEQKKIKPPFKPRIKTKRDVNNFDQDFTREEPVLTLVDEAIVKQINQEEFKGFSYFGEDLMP

[5] = molecular target: Homeodomain-interacting protein kinase 2 (Homo sapiens) (UniProt Q9H2X6); experiment: Inhibition of human recombinant HIPK2 at 500 nM in presence of ATP by radiometric assay relative to control
[6] = molecular target: T2, Serine/threonine-protein kinase Nek1 (Homo sapiens) (UniProt Q96PY6); experiment: Inhibition of human recombinant NEK1 at 15 nM related to control ULK1
T2 sequence (whole entry): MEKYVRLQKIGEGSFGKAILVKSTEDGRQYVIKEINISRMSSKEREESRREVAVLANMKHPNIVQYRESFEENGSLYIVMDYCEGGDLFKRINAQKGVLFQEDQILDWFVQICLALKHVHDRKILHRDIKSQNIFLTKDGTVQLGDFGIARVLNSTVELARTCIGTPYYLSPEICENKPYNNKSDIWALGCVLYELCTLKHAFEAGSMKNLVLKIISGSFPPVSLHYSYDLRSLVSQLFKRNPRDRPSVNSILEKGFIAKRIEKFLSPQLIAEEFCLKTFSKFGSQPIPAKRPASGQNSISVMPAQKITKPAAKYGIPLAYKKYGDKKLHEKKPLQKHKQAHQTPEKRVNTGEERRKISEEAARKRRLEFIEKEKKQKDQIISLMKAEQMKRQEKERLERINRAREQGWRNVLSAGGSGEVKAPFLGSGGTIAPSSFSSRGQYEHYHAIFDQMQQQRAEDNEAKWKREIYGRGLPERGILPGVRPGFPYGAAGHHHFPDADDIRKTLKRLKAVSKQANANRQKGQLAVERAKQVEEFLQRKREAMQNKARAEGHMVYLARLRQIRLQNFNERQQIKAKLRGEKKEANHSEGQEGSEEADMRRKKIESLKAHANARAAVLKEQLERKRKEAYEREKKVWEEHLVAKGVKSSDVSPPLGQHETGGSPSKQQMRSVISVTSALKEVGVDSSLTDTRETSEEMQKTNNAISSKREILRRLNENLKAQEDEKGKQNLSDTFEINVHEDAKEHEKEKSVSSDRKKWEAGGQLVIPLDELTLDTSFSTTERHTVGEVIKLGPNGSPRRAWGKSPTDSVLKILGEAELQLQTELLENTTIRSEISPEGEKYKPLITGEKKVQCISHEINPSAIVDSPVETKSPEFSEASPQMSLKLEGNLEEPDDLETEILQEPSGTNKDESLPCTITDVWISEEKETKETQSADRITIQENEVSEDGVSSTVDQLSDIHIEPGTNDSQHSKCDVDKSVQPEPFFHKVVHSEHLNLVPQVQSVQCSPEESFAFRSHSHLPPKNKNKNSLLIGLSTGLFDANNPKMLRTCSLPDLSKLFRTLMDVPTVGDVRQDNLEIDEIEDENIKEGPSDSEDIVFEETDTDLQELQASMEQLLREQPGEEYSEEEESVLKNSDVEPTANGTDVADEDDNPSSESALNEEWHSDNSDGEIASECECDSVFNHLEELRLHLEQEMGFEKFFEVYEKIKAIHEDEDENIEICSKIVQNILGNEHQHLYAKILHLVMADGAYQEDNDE

[7] = molecular target: Serine/threonine-protein kinase PLK3 (Homo sapiens) (UniProt Q9H4B4); experiment: Inhibition of human recombinant PLK3 at 15 nM in presence of ATP by radiometric assay relative to control
Serine/threonine-protein kinase PLK3 (Homo sapiens), sequence (Q9H4B4 whole entry, looked up): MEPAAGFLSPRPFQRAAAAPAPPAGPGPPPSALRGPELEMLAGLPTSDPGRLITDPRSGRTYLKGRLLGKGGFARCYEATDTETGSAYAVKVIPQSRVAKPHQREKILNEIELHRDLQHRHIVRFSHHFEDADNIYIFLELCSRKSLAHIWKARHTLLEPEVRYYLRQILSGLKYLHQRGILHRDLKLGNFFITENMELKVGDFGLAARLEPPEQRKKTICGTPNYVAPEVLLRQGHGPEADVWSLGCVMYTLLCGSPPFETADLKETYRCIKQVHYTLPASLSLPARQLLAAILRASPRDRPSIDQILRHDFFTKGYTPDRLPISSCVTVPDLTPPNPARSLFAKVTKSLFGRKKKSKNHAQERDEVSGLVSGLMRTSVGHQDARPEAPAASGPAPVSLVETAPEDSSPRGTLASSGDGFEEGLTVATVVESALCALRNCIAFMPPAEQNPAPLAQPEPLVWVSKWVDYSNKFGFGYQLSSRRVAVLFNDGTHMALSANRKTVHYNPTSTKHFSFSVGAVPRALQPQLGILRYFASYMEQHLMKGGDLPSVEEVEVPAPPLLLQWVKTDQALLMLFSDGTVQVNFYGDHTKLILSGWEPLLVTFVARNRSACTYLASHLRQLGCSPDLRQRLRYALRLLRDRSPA

[8] = molecular target: 5'-AMP-activated protein kinase catalytic subunit alpha-1 (Homo sapiens) (UniProt Q13131); experiment: Inhibition of human recombinant AMPKa1 at 15 nM related to control ULK1
5'-AMP-activated protein kinase catalytic subunit alpha-1 (Homo sapiens), sequence (Q13131 whole entry, looked up): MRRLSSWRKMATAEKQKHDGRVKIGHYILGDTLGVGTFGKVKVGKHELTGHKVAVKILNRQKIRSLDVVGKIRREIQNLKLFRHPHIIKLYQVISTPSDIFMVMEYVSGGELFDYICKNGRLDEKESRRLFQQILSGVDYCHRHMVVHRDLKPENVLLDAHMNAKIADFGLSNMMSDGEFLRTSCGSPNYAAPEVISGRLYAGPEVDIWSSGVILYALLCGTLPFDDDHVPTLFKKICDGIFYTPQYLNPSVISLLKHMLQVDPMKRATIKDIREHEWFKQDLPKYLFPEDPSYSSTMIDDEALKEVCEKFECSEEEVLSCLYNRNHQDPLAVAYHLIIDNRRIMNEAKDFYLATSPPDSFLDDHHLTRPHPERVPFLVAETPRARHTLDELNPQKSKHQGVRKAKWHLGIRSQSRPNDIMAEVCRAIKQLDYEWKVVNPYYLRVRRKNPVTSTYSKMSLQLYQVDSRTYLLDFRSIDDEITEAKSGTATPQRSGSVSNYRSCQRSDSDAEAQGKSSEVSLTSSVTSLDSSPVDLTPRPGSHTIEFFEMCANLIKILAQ
Summary of the method: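 Panel of 327 recombinant human kinases, each assayed in vitro by radiometric activity assay in duplicate at a single inhibitor concentration per compound, chosen with reference to its ULK1 inhibition. Activity remaining was expressed as percent of vehicle control, and percent inhibition was calculated as 100 minus percent activity remaining.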

[9] = molecular target: Death-associated protein kinase 2 (Homo sapiens) (UniProt Q9UIK4); experiment: Inhibition of human recombinant DAPK2 at 15 nM related to control ULK1
Death-associated protein kinase 2 (Homo sapiens), sequence (Q9UIK4 whole entry, looked up): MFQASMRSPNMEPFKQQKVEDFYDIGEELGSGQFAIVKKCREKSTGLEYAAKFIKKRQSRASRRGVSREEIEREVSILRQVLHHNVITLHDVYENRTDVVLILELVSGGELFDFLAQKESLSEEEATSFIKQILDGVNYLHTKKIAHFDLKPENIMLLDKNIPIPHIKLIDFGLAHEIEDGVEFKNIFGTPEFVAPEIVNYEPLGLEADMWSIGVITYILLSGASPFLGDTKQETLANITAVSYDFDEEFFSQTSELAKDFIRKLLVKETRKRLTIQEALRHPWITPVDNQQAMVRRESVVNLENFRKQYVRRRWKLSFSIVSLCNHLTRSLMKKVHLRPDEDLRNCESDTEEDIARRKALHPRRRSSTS

[10] = molecular target: Vascular endothelial growth factor receptor 3 (Homo sapiens) (UniProt P35916); experiment: Inhibition of human recombinant FLT4 at 40 nM in presence of ATP by radiometric assay relative to control
Vascular endothelial growth factor receptor 3 (Homo sapiens), sequence (P35916 whole entry): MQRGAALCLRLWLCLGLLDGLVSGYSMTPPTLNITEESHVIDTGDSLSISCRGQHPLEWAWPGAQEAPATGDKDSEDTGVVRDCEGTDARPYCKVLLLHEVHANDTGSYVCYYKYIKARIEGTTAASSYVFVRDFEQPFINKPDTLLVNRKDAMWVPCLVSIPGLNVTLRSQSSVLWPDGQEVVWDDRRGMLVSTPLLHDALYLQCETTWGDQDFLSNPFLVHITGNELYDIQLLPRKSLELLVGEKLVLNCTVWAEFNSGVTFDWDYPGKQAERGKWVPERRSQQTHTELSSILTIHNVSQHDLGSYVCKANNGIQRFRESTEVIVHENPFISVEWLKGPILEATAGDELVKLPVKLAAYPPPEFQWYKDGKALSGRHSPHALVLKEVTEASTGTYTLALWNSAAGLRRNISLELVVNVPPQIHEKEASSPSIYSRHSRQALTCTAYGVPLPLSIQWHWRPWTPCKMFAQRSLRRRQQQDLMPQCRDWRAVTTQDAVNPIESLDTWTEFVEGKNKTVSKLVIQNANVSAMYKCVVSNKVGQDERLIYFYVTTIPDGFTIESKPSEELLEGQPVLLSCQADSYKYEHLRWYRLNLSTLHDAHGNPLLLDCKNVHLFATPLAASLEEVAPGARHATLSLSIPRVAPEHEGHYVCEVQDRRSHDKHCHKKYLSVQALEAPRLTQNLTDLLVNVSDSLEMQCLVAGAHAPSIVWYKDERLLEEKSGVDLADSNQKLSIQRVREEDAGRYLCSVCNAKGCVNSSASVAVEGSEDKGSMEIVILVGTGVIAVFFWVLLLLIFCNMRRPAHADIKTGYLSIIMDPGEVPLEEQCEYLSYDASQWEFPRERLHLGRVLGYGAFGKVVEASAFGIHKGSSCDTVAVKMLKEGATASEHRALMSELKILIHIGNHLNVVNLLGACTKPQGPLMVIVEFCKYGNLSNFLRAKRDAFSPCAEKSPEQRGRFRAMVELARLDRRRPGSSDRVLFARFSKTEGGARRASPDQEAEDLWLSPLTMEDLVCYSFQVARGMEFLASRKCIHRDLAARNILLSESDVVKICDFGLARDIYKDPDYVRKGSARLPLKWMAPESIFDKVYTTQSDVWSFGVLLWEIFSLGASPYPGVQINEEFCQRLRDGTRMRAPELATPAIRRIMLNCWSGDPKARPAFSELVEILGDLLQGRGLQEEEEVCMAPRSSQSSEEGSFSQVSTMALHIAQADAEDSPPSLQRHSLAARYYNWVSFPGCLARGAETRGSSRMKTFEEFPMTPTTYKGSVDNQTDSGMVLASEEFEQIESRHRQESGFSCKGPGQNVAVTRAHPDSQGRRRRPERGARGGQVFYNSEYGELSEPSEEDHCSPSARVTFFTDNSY

[11] = molecular target: Tyrosine-protein kinase Fes/Fps (Homo sapiens) (UniProt P07332); experiment: Inhibition of human recombinant FES at 40 nM in presence of ATP by radiometric assay relative to control
Tyrosine-protein kinase Fes/Fps (Homo sapiens), sequence (P07332 whole entry): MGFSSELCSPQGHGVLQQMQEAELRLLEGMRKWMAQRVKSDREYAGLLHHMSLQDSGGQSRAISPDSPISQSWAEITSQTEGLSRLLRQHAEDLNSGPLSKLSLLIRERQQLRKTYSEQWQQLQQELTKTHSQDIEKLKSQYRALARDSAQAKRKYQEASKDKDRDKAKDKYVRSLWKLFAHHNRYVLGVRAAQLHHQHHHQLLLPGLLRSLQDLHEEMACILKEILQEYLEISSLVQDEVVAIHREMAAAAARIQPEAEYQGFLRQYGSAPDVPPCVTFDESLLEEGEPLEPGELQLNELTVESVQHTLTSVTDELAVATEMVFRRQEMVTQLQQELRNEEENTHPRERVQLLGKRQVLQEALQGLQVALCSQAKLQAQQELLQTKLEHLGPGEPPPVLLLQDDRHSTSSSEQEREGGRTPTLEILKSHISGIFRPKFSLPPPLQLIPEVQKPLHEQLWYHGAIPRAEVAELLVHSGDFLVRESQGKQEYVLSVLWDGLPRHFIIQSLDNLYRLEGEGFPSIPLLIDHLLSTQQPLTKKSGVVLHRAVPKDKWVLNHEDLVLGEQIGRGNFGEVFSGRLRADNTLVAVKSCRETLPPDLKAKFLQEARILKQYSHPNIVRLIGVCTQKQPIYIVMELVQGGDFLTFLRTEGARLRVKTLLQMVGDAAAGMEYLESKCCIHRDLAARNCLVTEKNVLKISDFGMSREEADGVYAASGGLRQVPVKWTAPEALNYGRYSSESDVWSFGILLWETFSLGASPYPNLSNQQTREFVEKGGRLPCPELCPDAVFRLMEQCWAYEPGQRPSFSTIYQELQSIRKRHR

[12] = molecular target: Serine/threonine-protein kinase Nek6 (Homo sapiens) (UniProt Q9HC98); experiment: Inhibition of human recombinant NEK6 at 40 nM in presence of ATP by radiometric assay relative to control
[13] = molecular target: Calcium/calmodulin-dependent protein kinase kinase 1 (Homo sapiens) (UniProt Q8N5S9); experiment: Inhibition of human recombinant CaMKK1 at 40 nM in presence of ATP by radiometric assay relative to control
Calcium/calmodulin-dependent protein kinase kinase 1 (Homo sapiens), sequence (Q8N5S9 whole entry, looked up): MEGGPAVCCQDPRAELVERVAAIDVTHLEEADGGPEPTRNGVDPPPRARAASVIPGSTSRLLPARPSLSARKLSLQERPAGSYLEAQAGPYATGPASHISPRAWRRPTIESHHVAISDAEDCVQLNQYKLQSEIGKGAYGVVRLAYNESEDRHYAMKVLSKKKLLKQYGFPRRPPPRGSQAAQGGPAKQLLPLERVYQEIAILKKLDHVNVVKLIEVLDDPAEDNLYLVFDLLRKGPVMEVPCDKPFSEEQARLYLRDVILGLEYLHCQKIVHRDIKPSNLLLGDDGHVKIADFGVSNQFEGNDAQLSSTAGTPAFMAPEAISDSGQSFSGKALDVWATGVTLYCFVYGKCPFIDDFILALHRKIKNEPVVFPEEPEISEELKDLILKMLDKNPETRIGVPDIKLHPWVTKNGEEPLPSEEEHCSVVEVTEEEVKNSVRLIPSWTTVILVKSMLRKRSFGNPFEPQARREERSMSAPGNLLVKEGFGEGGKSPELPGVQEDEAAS

Fibroblast growth factor receptor 2 (Homo sapiens), sequence (P21802 22-821 limits assumed): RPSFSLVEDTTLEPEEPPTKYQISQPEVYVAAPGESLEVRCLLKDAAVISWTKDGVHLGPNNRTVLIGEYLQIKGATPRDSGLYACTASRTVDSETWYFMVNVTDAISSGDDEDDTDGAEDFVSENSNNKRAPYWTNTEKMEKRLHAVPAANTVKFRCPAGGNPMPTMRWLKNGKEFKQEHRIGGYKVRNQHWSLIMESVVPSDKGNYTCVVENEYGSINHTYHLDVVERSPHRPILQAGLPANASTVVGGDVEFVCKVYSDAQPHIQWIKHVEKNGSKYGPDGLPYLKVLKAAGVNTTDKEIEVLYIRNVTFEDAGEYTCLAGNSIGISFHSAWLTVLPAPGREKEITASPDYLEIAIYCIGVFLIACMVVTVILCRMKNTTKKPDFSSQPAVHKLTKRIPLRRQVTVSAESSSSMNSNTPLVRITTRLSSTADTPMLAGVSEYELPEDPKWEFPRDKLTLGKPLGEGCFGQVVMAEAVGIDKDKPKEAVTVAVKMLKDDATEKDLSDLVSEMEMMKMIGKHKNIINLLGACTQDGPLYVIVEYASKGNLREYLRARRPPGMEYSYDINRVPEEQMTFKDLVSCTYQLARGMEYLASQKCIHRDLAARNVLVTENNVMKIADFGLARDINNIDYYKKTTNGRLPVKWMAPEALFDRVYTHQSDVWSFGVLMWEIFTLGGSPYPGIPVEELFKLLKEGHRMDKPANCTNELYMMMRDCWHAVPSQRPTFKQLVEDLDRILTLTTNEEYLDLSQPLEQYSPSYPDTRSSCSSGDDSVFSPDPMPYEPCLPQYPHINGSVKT

fold change (FC) [1]: 0.28
inhibition [2]: 0%
fold change (FC) [3]: 0.78
inhibition [4]: 0%
inhibition [5]: 0%
Structure (SMILES): CNC(=O)c1ccccc1Oc1nc(Nc2cc(OC)c(OC)c(OC)c2)ncc1Br

fold change (FC) [6]: 0.03
inhibition [7]: 3%
fold change (FC) [8]: 0.66
Structure (SMILES): CC(C)[C@H](NC(=O)c1cc(-c2cnn3cc(-c4ccc(OCCN5CCCCC5)cc4)cnc23)cs1)C(F)(F)F
fold change (FC) [9]: 0.07

inhibition [10]: 19%
inhibition [11]: 15%
inhibition [12]: 0%
inhibition [13]: 0%
Structure (SMILES): O=C(N[C@@H](C1CC1)C(F)(F)F)c1cc(-c2cnn3cc(-c4ccc(F)cc4)cnc23)cs1
